High-throughput results from PubChem BioAssay.
Most compounds without a hit are left out; they make up all but 1.4% or so of the library.
FN deposit inh: fibronectin deposition inhibition; inhibition, % at 12.6 µM; hit rate 0.086% among 350,000; AH1F fibroblasts, Alexa488-fibronectin deposition fluorescence, overnight;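 active means mean inhibition across replicates of 30% or more, regardless of how many single replicates reach that level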;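 further: positive control wells lacked labelled fibronectin entirely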
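Schedule: 1 h cell adhesion before compound, then overnight fibronectin incubation; test system: AH1F fibroblast monolayer depositing Alexa488-labelled fibronectin into matrix; quantity: 10000 AH1F cells per well; probe or stimulus: fluorescent fibronectin at 24 nM final; signal: fluorescence, ex 485 nm, em 525 nm; evaluation: percent inhibition as loss of matrix-bound fibronectin fluorescence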
ERp5 inh: ERp5 (human) disulfide isomerase inhibition. inhibition, % at 9.99 µM. Q15084. hit rate 0.05% among 350,000. ERp5 insulin aggregation, absorbance 650 nm, 90 min. AID 651711;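 active means mean replicate inhibition above about 25%, with every replicate also reaching it, limit read from the data, passing the limit was not always enough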
Env fusion inh: HIV envelope-mediated fusion inhibition; AID 651610; hit rate 1.1% among 360,000; inhibition, % at 12.3 µM; HeLa-JRFL Env/CEM21 cell fusion, luciferase;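 active means mean replicate inhibition score of at least 50 and every replicate individually at or above 50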;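 further: 0% = plate neutral controls and 100% = maraviroc near 300 nM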
GSIS activator: primary screen for activators of insulin secretion dependent on glucose, INS-1E cells, GLuc reporter luminescence. INS-1E GLuc reporter insulin secretion, 2-3 h. AID 743287. hit rate 0.61% among 370,000. activation, % at 16.6 µM;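 active means lowest replicate activation of at least 40%, so every replicate reaches that level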;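 further: 0% = median of neutral control wells and 100% = median of IBMX positive control wells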
PDI turbidity: inhibitors of human protein disulfide isomerase. P07237. PDI insulin aggregation turbidity, A650, 90 min. inhibition, % at 10 µM. hit rate 0.052% among 350,000. AID 588391;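 active means mean inhibition across replicates of 30% or more, whatever share of single replicates reach that level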
Target sequence (P07237 whole entry, looked up): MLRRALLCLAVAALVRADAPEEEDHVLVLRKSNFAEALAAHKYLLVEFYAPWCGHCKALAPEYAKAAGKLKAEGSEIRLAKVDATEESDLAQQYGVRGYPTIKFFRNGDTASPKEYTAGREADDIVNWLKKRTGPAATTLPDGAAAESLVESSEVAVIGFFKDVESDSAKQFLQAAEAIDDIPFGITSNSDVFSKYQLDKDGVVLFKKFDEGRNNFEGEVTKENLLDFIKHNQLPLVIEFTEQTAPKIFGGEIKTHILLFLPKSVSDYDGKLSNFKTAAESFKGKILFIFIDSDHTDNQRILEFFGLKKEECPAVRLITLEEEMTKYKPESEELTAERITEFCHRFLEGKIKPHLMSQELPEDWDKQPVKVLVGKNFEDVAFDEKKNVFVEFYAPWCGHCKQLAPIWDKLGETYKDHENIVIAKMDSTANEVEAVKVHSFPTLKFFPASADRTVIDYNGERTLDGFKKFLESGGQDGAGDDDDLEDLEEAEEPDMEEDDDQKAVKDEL
Active calls of the source: *; / = not tested or not shown; [ ] = another dose, or the depositor's remark.

SMILES | FN deposit inh | ERp5 inh | Env fusion inh | GSIS activator | PDI turbidity
Cc1ccc(S(=O)(=O)Nc2ccc3c(c2)C(=O)N([C@H](C)CO)C[C@H](C)[C@@H](CN(C)C(=O)Nc2ccc(F)cc2)OCCCC[C@@H](C)O3)cc1 | -8 | 2 | -37[16.7 µM] | -8 | /
O=C(CCNS(=O)(=O)c1ccccc1)N1CCCCCC1 | 2 | 0 | -8 | 8 | -8
S=C1NC[C@H](c2ccccc2)N1CCCCC1CCCCC1 | 6 | 0 | 23 | 11 | 0
O=C(Nc1cccc(Cl)c1)Nc1nnc(-c2ccncc2)s1 | -8 | 2 | 57* | -7 | -6
O=C(Nc1ccccc1)[C@@H]1[C@@H](CO)[C@@H]2Cn3c(ccc(C4=CCCCC4)c3=O)[C@@H]2N1Cc1ccccn1 | / | 15 | / | 16 | /
CCCN1[C@@H]2c3cccc(=O)n3C[C@@H]2[C@@H](CO)[C@@H]1C(=O)N1CCCCC1 | / | -2 | / | 9 | /
O=C1[C@@H](c2ccccc2)CC[C@@H]2C=CC[C@H]3CCN1[C@@H]32 | 10 | 31* | -13 | 18 | /
O=C(OCCO)c1c(-c2ccccc2)oc2c1C(OCCO)CCC2 (stereo not given) | / | -1 | 61* | 9 | /
C[C@@H]1CN([C@@H](C)CO)C(=O)c2cc(NS(=O)(=O)c3cn(C)cn3)ccc2O[C@H]1CN(C)Cc1ccc(Cl)c(Cl)c1 | / | 5 | / | 10 | /
C[C@H](CO)N1C[C@H](C)[C@H](CN(C)Cc2ccc(F)cc2)OCc2ccccc2-c2ccccc2C1=O | -6 | -7 | 57*[16.7 µM] | 2 | /
C[C@@H]1CN([C@@H](C)CO)C(=O)c2cc(-c3cccc(C#N)c3)cnc2O[C@H]1CN(C)Cc1cncnc1 | 1 | 84* | -13[16.7 µM] | 3 | /
CCC(=O)N1[C@H](CO)[C@H]2c3ccccc3N(C(=O)CC(F)(F)F)C[C@H]21 | / | -4 | / | 0 | /
COc1ccc(C(=O)Cc2ccc3c(c2)OCO3)c(O)c1 | -2 | / | -65 | 41* | -8
O=C(CNC(=O)c1ccco1)N/N=C/c1ccc(C(=O)O)cc1 | -1 | -9 | 2 | 48* | 0
CCN(Cc1ccccc1)C(c1cccs1)c1nnnn1C1CCCCC1 (stereo not given) | -7 | / | 96* | 11 | -10
Cc1ccc(NCc2nnc(SCC(=O)Nc3ncc(C)s3)n2Cc2ccco2)c(C)c1 | -8 | / | -114 | 156* | 11
O=c1[nH]c(=O)n([C@H]2C[C@H](O)[C@@H](CO)O2)cc1F | 8 | 2 | 70* | 26 | 0
Cc1nc(SCC(=O)Nc2ccc(S(=O)(=O)N3CCOCC3)cc2)c2c(C)c(C)sc2n1 | -1 | 4 | 64* | / | -1
Cc1ccc(C2NC(=O)c3[nH]nc(-c4ccccc4)c32)cc1 (stereo not given) | 6 | 7 | -23 | 3 | /
C[C@@H]1O[C@@H](Oc2c(-c3cc(O)c(O)c(O)c3)oc3cc(O)cc(O)c3c2=O)[C@H](O)[C@H](O)[C@H]1O | -5 | 12 | 5 | -4 | 47*
CCC(=O)N(C)C[C@H]1Oc2ncc(-c3ccc(C(=O)N(C)C)cc3)cc2C(=O)N([C@@H](C)CO)C[C@H]1C | / | -1 | 1[16.7 µM] | 35 | /
CCOc1ccc(CCNC(=O)COC(=O)c2cccc(S(=O)(=O)N(C)C)c2)cc1OCC | 1 | 2 | -12 | 54 | -7
CCC(CC)NC(=O)CN1CCN(S(=O)(=O)c2cccs2)CC1 | 5 | -1 | -6 | 47* | 10
Cc1nn(CC(=O)OCC(=O)NCCc2ccc(F)cc2)c(C)c1[N+](=O)[O-] | 5 | -11 | / | -6 | 2
CC(=O)C1=C(S(=O)(=O)c2ccc(C)cc2)CS(=O)(=O)C1 | -1 | 11 | -41 | 124* | 0
CN1C2CCC1/C(=C\c1ccc(F)cc1)C(=O)/C2=C/c1ccc(F)cc1 | -6 | / | 0 | -10 | -6
